The values below come from ChEMBL document CHEMBL1122583, “Structure-activity relationships among DNA gyrase inhibitors. Synthesis and biological evaluation of 1,2-dihydro-4, 4-dimethyl-1-oxo-2-naphthalenecarboxylic acids as 1-carba bioisosteres of oxolinic acid” (1984).

For one assay, the system named is Klebsiella pneumoniae. Briefly: In vitro antifungal activity against Klebsiella pneumoniae AD (ATCC 10031). The class given is functional.
The subject of another assay is Escherichia coli. Briefly: In vitro antifungal activity against Escherichia coli (ATCC 9637). Format: functional.
The next assay deals with Candida albicans. Briefly: In vitro antifungal activity against Candida albicans (ATCC 10231). The class given is functional.
Assay [1] has as its system Mycolicibacterium smegmatis. Kind of assay: In vitro antifungal activity against Mycobacterium smegmatis (ATCC 607). The class given is functional.
The test system of another assay is Nucleic Acid. Kind of assay: In vitro DNA gyrase inhibition activity. The class given is nucleic-acid assay. A digest of the protocol:
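DNA gyrase holoenzyme, purified using a heparin-Sepharose affinity column in place of the DEAE-cellulose step. Supercoiling of relaxed ColE1 plasmid was run on 1% agarose horizontal gels. Relaxed and supercoiled bands were quantified by densitometry of photographic negatives. Because inhibition is noncompetitive, Ki was taken as the concentration giving 50% inhibition of supercoil band formation.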

Assay [2] concerns Salmonella enterica subsp. enterica serovar Gallinarum. Kind of assay: In vitro antifungal activity against Salmonella gallinarum (ATCC 9184). Format: functional.
For a further assay, the system named is Staphylococcus aureus. Kind of assay: In vitro antifungal activity against Staphylococcus aureus (ATCC 13709). Format: functional.

Values after ≈ are worked out from the molar mass of the structure shown.

For the compound `COc1cc2c(cc1OC)C(C)(C)C=C(C(=O)O)C2=O`, the MIC (with Klebsiella pneumoniae; in the assay on Escherichia coli; in the assay with Candida albicans; in assay [1]; in assay [2]; against Staphylococcus aureus) was more than 100 µg/mL throughout. Also, the Ki (concentration giving 50% inhibition of gyrase supercoiling) with Nucleic Acid was more than 1000 µg/mL.
`CC1(C)C=C(C(=O)O)C(=O)c2ccccc21`: the MIC was more than 250 µg/mL against Klebsiella pneumoniae; more than 250 µg/mL in the assay on Escherichia coli; more than 250 µg/mL in the assay on Candida albicans; 50 µg/mL (≈ 231 µM) in assay [1]; 50 µg/mL (≈ 231 µM) in assay [2]; 6.25 µg/mL (≈ 28.9 µM) in the assay on Staphylococcus aureus. Also, the Ki (concentration giving 50% inhibition of gyrase supercoiling) in the assay on Nucleic Acid was 2000 µg/mL.
Turning to `CC1(C)C=C(C(=O)O)C(=O)c2cc3c(cc21)CCO3`, the MIC in the assay with Klebsiella pneumoniae is more than 500 µg/mL; against Escherichia coli it was more than 500 µg/mL; in the assay on Candida albicans it was more than 500 µg/mL; in assay [1], 500 µg/mL (≈ 1940 µM); in assay [2] it was 500 µg/mL (≈ 1940 µM); against Staphylococcus aureus, 500 µg/mL (≈ 1940 µM). The same compound displayed a Ki (concentration giving 50% inhibition of gyrase supercoiling) in the assay with Nucleic Acid of 300 µg/mL.
`CC1(C)C=C(C(=O)O)C(=O)c2cc3c(cc21)OCO3`: the MIC against Klebsiella pneumoniae is more than 500 µg/mL; against Escherichia coli it was more than 500 µg/mL; in the assay on Candida albicans, more than 500 µg/mL; in assay [1] it was 500 µg/mL (≈ 1920 µM); in assay [2], 500 µg/mL (≈ 1920 µM); against Staphylococcus aureus, 500 µg/mL (≈ 1920 µM). The Ki (concentration giving 50% inhibition of gyrase supercoiling) with Nucleic Acid stood at 300 µg/mL.
As to `CC1(C)C=C(C(=O)O)C(=O)c2ccc3c(c21)OCC3`, the MIC (against Klebsiella pneumoniae; against Escherichia coli; in the assay with Candida albicans; in assay [1]; in assay [2]; in the assay with Staphylococcus aureus) was more than 100 µg/mL each time. In the assay on Nucleic Acid, this compound had a Ki (concentration giving 50% inhibition of gyrase supercoiling) of 300 µg/mL.
On to `CCn1cc(C(=O)O)c(=O)c2ccc(C)nc21` [NALIDIXIC ACID], for which the MIC against Klebsiella pneumoniae is 3.13 µg/mL (≈ 13.5 µM); against Escherichia coli it was 12.5 µg/mL (≈ 53.8 µM); in the assay on Candida albicans, more than 100 µg/mL; in assay [1], more than 100 µg/mL; in assay [2], 12.5 µg/mL (≈ 53.8 µM); against Staphylococcus aureus, 100 µg/mL (≈ 431 µM).
Consider `CCn1cc(C(=O)O)c(=O)c2cc3c(cc21)OCO3` [OXOLINIC ACID], for which the MIC in the assay with Klebsiella pneumoniae was less than 0.1 µg/mL; in the assay on Escherichia coli, 0.78 µg/mL (≈ 2.99 µM); in the assay on Candida albicans it was more than 100 µg/mL; in assay [1], 50 µg/mL (≈ 191 µM); in assay [2] it was 0.78 µg/mL (≈ 2.99 µM); in the assay with Staphylococcus aureus, 3.13 µg/mL (≈ 12 µM).

The MIC is the smallest concentration in the dilution series that meets the test's criterion for growth inhibition.
